NR2E3 ag-1: activates human NR2E3 receptor; inhibition of corepressor binding, % at 3.98 µM; actives 0.35% (n = 360,000); CHO-S Gal4-NCOR/VP16-NR2E3 two-hybrid, luciferase; AID 602229; Q9Y5X4;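 active = inhibition above the mean of all tested compounds plus 3 SD, cut at about 70% in these data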;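 note: 0% = DMSO with NR2E3 transfected cells and 100% = cells lacking NR2E3 construct; higher means lower luciferase signal from less NR2E3 corepressor binding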
Target sequence (Q9Y5X4 whole entry, looked up, the tested form may be a part): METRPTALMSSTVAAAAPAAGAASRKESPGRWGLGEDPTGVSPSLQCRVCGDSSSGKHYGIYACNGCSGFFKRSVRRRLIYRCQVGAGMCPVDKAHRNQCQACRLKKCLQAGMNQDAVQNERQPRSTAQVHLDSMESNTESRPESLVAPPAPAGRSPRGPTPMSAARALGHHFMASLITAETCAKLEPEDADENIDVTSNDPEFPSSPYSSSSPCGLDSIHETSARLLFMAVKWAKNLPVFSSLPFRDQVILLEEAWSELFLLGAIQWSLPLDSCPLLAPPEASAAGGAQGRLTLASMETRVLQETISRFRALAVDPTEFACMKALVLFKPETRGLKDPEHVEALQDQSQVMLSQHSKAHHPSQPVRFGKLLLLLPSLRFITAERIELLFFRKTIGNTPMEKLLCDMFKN
DAX1 inh-1: inhibitors of human orphan nuclear receptor DAX1 (NR0B1). HEK293 Gal4-DAX1 luciferase reporter, luminescence. inhibition, % at 6.75 µM. actives 0.99% (n = 340,000). AID 504766;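 active = inhibition above the mean over all tested compounds plus 3 SD, cut at about 4.2% in these data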;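 note: 0% = DAX1-transfected cells with DMSO and 100% = empty-vector control cells with DMSO; inhibition shows as a rise in luminescence from relieved DAX1 repression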
Target sequence (P51843 207-470 limits assumed): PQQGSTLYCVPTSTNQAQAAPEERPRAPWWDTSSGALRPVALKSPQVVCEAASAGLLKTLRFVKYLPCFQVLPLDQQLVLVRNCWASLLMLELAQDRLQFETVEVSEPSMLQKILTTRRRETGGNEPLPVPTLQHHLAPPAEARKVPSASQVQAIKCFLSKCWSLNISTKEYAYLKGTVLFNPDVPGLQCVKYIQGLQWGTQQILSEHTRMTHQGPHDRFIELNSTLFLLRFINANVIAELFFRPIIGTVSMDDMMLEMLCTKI
DAX1 inh-2: DAX1 (NR0B1) inhibition, primary screen; HEK293T StAR-luciferase reporter, SF-1/DAX-1 repression relief; inhibition, % at 6.8 µM; actives 1.1% (n = 370,000);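 active = inhibition above the mean over all tested compounds plus 3 SD, cut at about 3.6% in these data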;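 note: 0% = DAX-1 cells with DMSO and 100% = cells lacking DAX-1 with DMSO; higher inhibition means more luminescence from relief of DAX-1 repression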
JMJD2C inh: human JMJD2C demethylase inhibition; GST-JMJD2C(1-420) H3K9me3 demethylation, DELFIA europium; inhibition, % at 2.35 µM; actives 0.069% (n = 330,000); AID 2099;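 active = more than half of a compound's replicate wells show inhibition beyond 50%, single wells judged on their own value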;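 note: signal counts dimethyl H3K9 product captured on neutravidin plate; 0% = median of DMSO wells and 100% = 0.3 times that DMSO median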
SMARCA2 act: activators of SMARCA2 function | MG213 cells, MMTV-luciferase reporter, dexamethasone, overnight | activation, % at 9.1 µM | actives 1% (n = 370,000) | AID 652017; in the data active = activation above about 7.8%;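 note: 0% = vehicle wells and 100% = reference activator wells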
NR2E3 ag-2: agonists of human nuclear receptor NR2E3 | Q9Y5X4 | GST-NR2E3/biotin-RetCOR TR-FRET, 1536-well | inhibition of corepressor binding, % at 4.78 µM | actives 0.12% (n = 320,000) | AID 2300;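 active = percent inhibition above the cutoff of mean plus 3 SD of all tested compounds, set per screening campaign, cut at about 20% in these data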;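 note: 0% = DMSO wells and 100% = biotin wells as full block of FRET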
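Material: NR2E3–RetCOR corepressor complex / Incubation: Compound–protein incubation for 5 h at 4 °C / Dosing: compound at 4.8 µM, single dose / Detection: time-resolved FRET / Benchmarks: high control biotin, low control 0.6% DMSO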
An asterisk follows results filed as active; . = no result shown. A selection: hits, their analogues and other compounds. The true share with any hit is near 3.2%.

SMILES	NR2E3 ag-1	DAX1 inh-1	DAX1 inh-2	JMJD2C inh	SMARCA2 act	NR2E3 ag-2
COC(=O)c1cc2c(c3c4cc(C)ccc4n(S(=O)(=O)c4ccc(C)cc4)c13)C(=O)N(C)C2	.	.	0	.	-6	.
Cc1cccc(NC(=O)c2onc3c2CCCC3)c1C	-110	2	2	-7	4	-1
S=c1nccc(-c2ccc3c(c2)CCO3)[nH]1	-42	0	0	2	-3	1
CC1(C)CC2CC(C)(CN2C(=O)COC(=O)c2n[nH]c(=O)c3ccccc23)C1 (stereo not given)	-11	4.4*	0	-1	0	-1
CC(COc1cccc(OC(F)(F)F)c1)CN1CCC(C(O)(c2ccccc2)c2ccccc2)CC1 (stereo not given)	.	.	-1	.	-3	.
O=C(NC1CCCCCC1)C1CCN(S(=O)(=O)c2cccc3cccnc23)CC1	-35	6.1*	-2	17	-1	2
CN(CCO)c1ccc2c(c1)Oc1ccccc1CN(Cc1cn(Cc3ccccc3C(F)(F)F)nn1)S2(=O)=O	.	.	2	.	-5	.
O=C(CCc1nc(-c2ccccc2F)no1)NCCc1c[nH]c2ccccc12	.	.	-1	.	0	.
Cc1nnsc1-c1c(C(=O)N2CCOCC2)c(C)nn1-c1ccc(Cl)cc1	9	4.8*	0	14	-2	5
CCC(=O)N(C)CCc1cc2c(c(OC)c1/C=N/NC(=O)c1ccncc1)OCO2	-5	4.2*	0	-21	-3	1
Cc1cc(Nc2ccc(Cl)cc2)n2ncnc2n1	12	2	0	2	-3	.
O=C(O)c1ccc(N/N=C/c2ccncc2)cc1	-39	2	1	-4	2	-2
CCOC(=O)C1(C)NC(c2cccs2)C2C(=O)N(c3ccc(OC)cc3)C(=O)C21 (stereo not given)	-9	.	0	55*	1	3
COc1cccc(CC(=O)N(Cc2ccccc2)c2ccccc2C(=O)Nc2cc(OC)ccc2OC)c1	.	.	0	.	-4	.
O=C(COc1nncc2ccccc12)Nc1ccc(F)c(F)c1	-9	5.7*	0	.	-1	-3
Clc1ccccc1OCc1nc(-c2ccncc2)no1	-90	1	2	-4	2	-2
O=C1Nc2ccccc2OC1CC(=O)N1CCOCC1 (stereo not given)	-16	6.0*	1	3	2	2
CCOCCCNC(=O)C(Cc1ccccc1)NS(=O)(=O)c1cccc2nsnc12 (stereo not given)	-23	4.5*	0	7	0	-5
Cc1ccc(SC(=O)c2c([N+](=O)[O-])c(C)nn2C)cc1	0	4.5*	0	3	-5	4
O=c1c2ccccc2oc2ccc(NCCCn3ccnc3)cc12	-118	1	4.0*	-10	5	-1
CCOC(=O)c1cnc(/N=C/N(C)C)s1	-29	-1	0	-5	7.9*	3
O=C(Nc1ccc(S(=O)(=O)N2CCOCC2)cc1)c1ccc(CN2CCc3ccccc3C2)cc1	.	.	.	-10	.	-2
Cc1ccccc1CN1CCCCC(NC(=O)c2ccccc2)C1=O (stereo not given)	.	.	-2	.	-2	.
O=C(O)c1cccc(COc2ccc(CO)cc2Cl)c1	-150	-6	3.6*	2	2	0
CN(C)CCNc1oc(-c2ccccc2F)nc1C#N	-23	5.9*	-1	1	-1	-1
SMILES	NR2E3 ag-1	DAX1 inh-1	DAX1 inh-2	JMJD2C inh	SMARCA2 act	NR2E3 ag-2
COc1cccc(CNC(=S)Nc2ccc3c(c2)c(=O)n(C)n3C)c1	-15	.	1	.	2	.
C[C@H](O)[C@@H]1C(=O)N2CCc3ccc(N4CCN(C)CC4)cc3[C@@H]2C[C@@H]1N(C)C(=O)NC1CCCCC1	-14	0	1	.	7.9*	.
CSc1nnc(NC(=O)C2CCCCC2)s1	7	0	0	17	-4	2
Cc1cccc(NC2=C/C(=N/S(=O)(=O)c3cccs3)c3ccccc3C2=O)c1	-6	1	-1	1	-1	0
O=S1(=O)c2ccc(N3CCN(Cc4ccccc4F)CC3)cc2Oc2ccccc2CN1Cc1cn(Cc2cccc(F)c2)nn1	.	.	-1	.	-4	.
CC(C)C(=O)N1CCC1(C)C(=O)Nc1cc(-c2ccccc2)nn1C (stereo not given)	-107	.	2	.	4	.
CC(C)CC(=O)N1CCc2cc(S(=O)(=O)N(C)Cc3ccco3)ccc21	.	.	1	.	-4	.
Cn1c(=O)oc2cc(S(=O)(=O)N3CCN(c4cccc(C(F)(F)F)c4)CC3)ccc21	.	.	-1	.	-4	.
O=C(Nc1ccc(N2CCCCC2)cc1)c1ccc(F)cc1F	-139	2	3.6*	-25	1	3
O=C(CSc1ncccn1)Nc1cc(Cl)ccc1[N+](=O)[O-]	-22	4.8*	0	-3	0	-2
CCc1nnn2c1Cn1c3ccccc3c(=O)n1[C@@H](C(C)C)C2	.	.	0	.	-1	.
COC(=O)c1c(NC(C)=O)sc(C(=O)Nc2ccccc2F)c1C	-8	0	3	-2	1	0
CC(=O)c1ccc(N2CCN(C(=S)NCc3ccco3)CC2)cc1	0	-1	-1	-21	-3	2
COC(=O)c1ccccc1NC(=O)C1CCN(c2ncnc3c2nc2n3CCCCC2)CC1	-26	4.8*	0	-6	3	0
COc1ccc(NC(=O)N(C)C[C@H]2Oc3c(NS(=O)(=O)c4cn(C)cn4)cccc3C(=O)N([C@H](C)CO)C[C@@H]2C)cc1	-23	0	2	58*	-5	.
Cc1c(S(=O)(=O)Nc2ccc3c(c2)OCCO3)c(=O)n(C)c(=O)n1C	1	1	1	-3	-3	-3
CCOC(=O)C1CCN(C(=O)c2ccc(OCC(=O)Nc3ccc(OCC)cc3)c(OC)c2)CC1	15	4.2*	-3	16	-2	-1
Cc1ccn2c(NC(=O)c3cccs3)c(-c3ccccc3)nc2c1	-11	-1	-1	2	-2	-1
CNC(=S)N(CCCO)Cc1cc2cc3c(cc2[nH]c1=O)OCO3	3	1	-1	3	-1	1
CN1/C(=C\C(=O)COC(=O)c2ccc(O)cc2)C(C)(C)c2ccccc21	-26	1	0	-12	-6	3
CN(Cc1c(F)cccc1Cl)C(=O)CCc1c[nH]c2ccccc12	-30	6.2*	0	-14	-1	-1
Cc1cc2c(c(C)c1CCO[C@@H]1O[C@H](CO)[C@@H](O)[C@H](O)[C@H]1O)C(=O)[C@@H](C)[C@@H]2O	-24	-1	0	28	1	.
Cc1ccc(-c2cc(-c3cccc(F)c3)n[nH]2)c(O)c1	-159	5.0*	4.2*	0	-1	2
Cc1cnc(NC(=O)CSc2nnc(-c3ccccc3)o2)s1	-108	6.4*	3	-5	3	2
COc1cccc(C(C)(O)c2nc(-c3ccccc3)cs2)c1 (stereo not given)	3	.	-2	.	-6	.
CC(C)[C@H](NC(=O)c1ccccc1)C(=O)OCC(=O)NCc1ccc(F)cc1	-17	5.4*	-1	8	1	-3
CCCCn1c(SCC(=O)NCCOC)nc2ccc(N3CCOCC3)cc2c1=O	6	4.8*	0	-7	-1	0
CN(C)Cc1cn(-c2cccc(-c3noc4c3C(=O)N(CC(=O)N3CCOCC3)CC4)c2)nn1	.	.	0	.	-2	.

Screening results (PubChem)
